This passage reports Ki, Activity and ED50 results from ChEMBL document CHEMBL4808213, “2-(Halogenated Phenyl) acetamides and propanamides as potent TRPV1 antagonists” (Bioorg Med Chem Lett, 2021).

Each structure is given as a SMILES string. The source made the active and inactive calls. No cut-off for these calls is given here.

For the first assay, the target named is T1, Transient receptor potential cation channel subfamily V member 1 (Homo sapiens, UniProt Q8NER1). The assay is described as follows: Antagonist activity at human TRPV1 expressed in CHO cells assessed as inhibition of capsaicin-induced TRPV1 activation by FLIPR method. The format is cell-based.
T1 sequence (Q8NER1 whole entry): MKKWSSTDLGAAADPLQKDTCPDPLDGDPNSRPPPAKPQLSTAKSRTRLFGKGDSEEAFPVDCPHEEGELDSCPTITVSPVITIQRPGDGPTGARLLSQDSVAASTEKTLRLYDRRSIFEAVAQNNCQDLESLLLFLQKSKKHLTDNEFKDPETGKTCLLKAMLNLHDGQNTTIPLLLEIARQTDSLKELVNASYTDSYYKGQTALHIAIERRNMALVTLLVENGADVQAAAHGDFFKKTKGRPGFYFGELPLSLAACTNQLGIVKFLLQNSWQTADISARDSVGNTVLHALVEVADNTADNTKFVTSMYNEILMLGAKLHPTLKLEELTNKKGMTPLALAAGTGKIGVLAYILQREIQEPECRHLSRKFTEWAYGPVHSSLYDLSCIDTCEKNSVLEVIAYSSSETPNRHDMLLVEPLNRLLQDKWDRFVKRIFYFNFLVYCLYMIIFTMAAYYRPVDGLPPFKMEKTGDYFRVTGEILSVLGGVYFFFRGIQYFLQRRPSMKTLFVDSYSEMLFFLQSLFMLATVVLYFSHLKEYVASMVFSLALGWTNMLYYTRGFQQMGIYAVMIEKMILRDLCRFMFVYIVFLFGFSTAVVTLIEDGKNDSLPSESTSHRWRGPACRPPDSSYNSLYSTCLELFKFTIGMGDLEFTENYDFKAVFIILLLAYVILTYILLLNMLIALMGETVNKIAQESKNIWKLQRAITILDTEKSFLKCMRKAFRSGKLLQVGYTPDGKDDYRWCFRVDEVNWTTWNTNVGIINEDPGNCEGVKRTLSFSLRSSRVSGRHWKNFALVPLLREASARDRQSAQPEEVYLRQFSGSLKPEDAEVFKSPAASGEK
Details: not given
Turning to `O=C(Cc1cccc(F)c1F)NCc1cc(C(F)(F)F)nn1-c1cccc(Cl)c1`, the Ki came to 11.5 nM.
For the molecule `O=C(Cc1ccc(F)cc1F)NCc1cc(C(F)(F)F)nn1-c1cccc(Cl)c1`, the Ki worked out at 43.3 nM.
The same measure, in the same setting: then `O=C(Cc1cc(F)cc(F)c1)NCc1cc(C(F)(F)F)nn1-c1cccc(Cl)c1`, with 13.7 nM; and `O=C(Cc1ccc(F)cc1Cl)NCc1cc(C(F)(F)F)nn1-c1cccc(Cl)c1`, with 38.8 nM; and `CC1CCN(c2nc(C(F)(F)F)ccc2CNC(=O)Cc2cccc(Cl)c2Cl)CC1`, with 4.9 nM.
For `CC(C)(C)c1cc(CNC(=O)Cc2ccc(Cl)cc2Cl)n(-c2cccc(Cl)c2)n1`, the Ki was 16.7 nM.
`CC1CCN(c2nc(C(F)(F)F)ccc2CNC(=O)[C@@H](C)c2ccc(NS(C)(=O)=O)c(F)c2)CC1` (racemic): the Ki turned out to be 0.3 nM.
Regarding `CC1CCN(c2nc(C(F)(F)F)ccc2CNC(=O)Cc2ccc(Cl)cc2Cl)CC1`, the Ki came out at 46 nM.
On the same count and under the same terms, then `O=C(Cc1cccc(Cl)c1Cl)NCc1cc(C(F)(F)F)nn1-c1cccc(Cl)c1`, with 22.6 nM.
On to `O=C(Cc1ccc(Cl)cc1)NCc1cc(C(F)(F)F)nn1-c1cccc(Cl)c1`, for which the inhibition constant (Ki) worked out at 6.3 nM.
The same measure, in the same setting: the result for `CC(C)(C)c1cc(CNC(=O)Cc2ccc(F)cc2Cl)n(-c2cccc(Cl)c2)n1` reads 19.9 nM; that for `CC(C)(C)c1cc(CNC(=O)Cc2c(F)cccc2Cl)n(-c2cccc(Cl)c2)n1`, 19 nM.
Turning to `O=C(Cc1ccc(Cl)c(F)c1)NCc1cc(C(F)(F)F)nn1-c1cccc(Cl)c1`, the inhibition constant Ki was 20.9 nM.
Regarding `C[C@H](C(=O)NCc1cc(C(C)(C)C)nn1-c1cccc(Cl)c1)c1ccc(NS(C)(=O)=O)c(F)c1`, the Ki was 0.3 nM.
Still for that read-out and setting: then `CC1CCN(c2nc(C(F)(F)F)ccc2CNC(=O)Cc2cccc(Cl)c2)CC1`, with 6.1 nM.
The same measure, in the same setting: then `CC(C)(C)c1cc(CNC(=O)Cc2cccc(F)c2F)n(-c2cccc(Cl)c2)n1`, with 6.9 nM; and `CC1CCN(c2nc(C(F)(F)F)ccc2CNC(=O)Cc2ccc(F)c(C(F)(F)F)c2)CC1`, with 9.8 nM.
In the case of `O=C(Cc1ccc(Cl)c(Cl)c1)NCc1cc(C(F)(F)F)nn1-c1cccc(Cl)c1`, the Ki amounted to 3.8 nM.
For the molecule `CC1CCN(c2nc(C(F)(F)F)ccc2CNC(=O)Cc2ccc(F)cc2Cl)CC1`, the Ki was 14.2 nM.
As for `CC1CCN(c2nc(C(F)(F)F)ccc2CNC(=O)Cc2c(Cl)cccc2Cl)CC1`, the Ki is 39.7 nM.
On the same count and under the same terms, then `CC1CCN(c2nc(C(F)(F)F)ccc2CNC(=O)Cc2c(F)cccc2Cl)CC1`, with 2.6 nM.
On to `O=C(Cc1cc(F)ccc1F)NCc1cc(C(F)(F)F)nn1-c1cccc(Cl)c1`, for which the Ki was 58.9 nM.

A further assay deals with T1, Transient receptor potential cation channel subfamily V member 1. Put plainly: Agonist activity at human TRPV1 expressed in CHO cells. The format is cell-based. Particulars: filed as agonist.
For `CC(C(=O)NCc1cc(C(C)(C)C)nn1-c1cccc(Cl)c1)c1ccc(F)c(F)c1` (configuration not stated), the outcome was Active.
Turning to `CC(C(=O)NCc1cc(C(C)(C)C)nn1-c1cccc(Cl)c1)c1ccc(F)c(Cl)c1` (configuration not stated), the result was Active.
The same measure, in the same setting: then `CC(C(=O)NCc1cc(C(C)(C)C)nn1-c1cccc(Cl)c1)c1ccc(Cl)cc1` (configuration not stated), with “Active”; and `CC1CCN(c2nc(C(F)(F)F)ccc2CNC(=O)C(C)c2ccc(F)c(F)c2)CC1` (configuration not stated), with “Active”; and `CC1CCN(c2nc(C(F)(F)F)ccc2CNC(=O)C(C)c2cccc(F)c2)CC1` (configuration not stated), with “Active”.
With `CC(C)(C)c1cc(CNC(=O)Cc2ccc(Cl)cc2)n(-c2cccc(Cl)c2)n1`, the outcome was Active.
On the same count and under the same terms, then `CC(C(=O)NCc1cc(C(C)(C)C)nn1-c1cccc(Cl)c1)c1cccc(F)c1` (configuration not stated), with “Active”.
On the same count and under the same terms, the result for `CC(C(=O)NCc1cc(C(C)(C)C)nn1-c1cccc(Cl)c1)c1ccc(F)cc1F` (configuration not stated) reads “Active”; that for `CC(C)(C)c1cc(CNC(=O)Cc2cccc(F)c2)n(-c2cccc(Cl)c2)n1`, “Active”; that for `CC1CCN(c2nc(C(F)(F)F)ccc2CNC(=O)C(C)c2ccc(F)cc2Cl)CC1` (configuration not stated), “Active”.
For `CC(C(=O)NCc1cc(C(C)(C)C)nn1-c1cccc(Cl)c1)c1cccc(Cl)c1` (configuration not stated), the result was Active.
The same measure, in the same setting: then `CC(C)(C)c1cc(CNC(=O)Cc2cccc(Cl)c2)n(-c2cccc(Cl)c2)n1`, with “Active”; and `CC(C(=O)NCc1cc(C(C)(C)C)nn1-c1cccc(Cl)c1)c1ccc(Cl)cc1Cl` (configuration not stated), with “Active”; and `CC(C)(C)c1cc(CNC(=O)Cc2ccc(F)c(F)c2)n(-c2cccc(Cl)c2)n1`, with “Active”.
For the molecule `CC(C)(C)c1cc(CNC(=O)Cc2ccc(F)c(Cl)c2)n(-c2cccc(Cl)c2)n1`, the outcome was Active.
Turning to `CC(C(=O)NCc1cc(C(C)(C)C)nn1-c1cccc(Cl)c1)c1ccc(F)cc1` (configuration not stated), the outcome was Active.
On the same count and under the same terms, then `CC(C)(C)c1cc(CNC(=O)Cc2ccc(F)cc2)n(-c2cccc(Cl)c2)n1`, with “Active”; and `CC1CCN(c2nc(C(F)(F)F)ccc2CNC(=O)C(C)c2ccc(F)cc2)CC1` (configuration not stated), with “Active”.
As for `CC1CCN(c2nc(C(F)(F)F)ccc2CNC(=O)Cc2ccc(F)cc2)CC1`, the outcome was Active.
Turning to `CC(C(=O)NCc1cc(C(C)(C)C)nn1-c1cccc(Cl)c1)c1ccc(Cl)c(Cl)c1` (configuration not stated), the result was Active.
The same measure, in the same setting: then `CC1CCN(c2nc(C(F)(F)F)ccc2CNC(=O)Cc2ccc(Cl)cc2)CC1`, with “Active”.
The same measure, in the same setting: then `CC(C(=O)NCc1cc(C(C)(C)C)nn1-c1cccc(Cl)c1)c1cc(F)cc(F)c1` (configuration not stated), with “Active”; and `CC1CCN(c2nc(C(F)(F)F)ccc2CNC(=O)Cc2ccc(F)cc2F)CC1`, with “Active”.
The same measure, in the same setting: then `CC(C(=O)NCc1cc(C(C)(C)C)nn1-c1cccc(Cl)c1)c1ccc(Cl)c(F)c1` (configuration not stated), with “Active”; and `CC(C(=O)NCc1cc(C(C)(C)C)nn1-c1cccc(Cl)c1)c1ccccc1F` (configuration not stated), with “Active”.

For another assay the target is unchanged. Put plainly: Partial agonist activity at human TRPV1 expressed in CHO cells. The format is cell-based. Particulars: filed as partial agonist.
For the molecule `O=C(Cc1ccc(F)cc1)NCc1cc(C(F)(F)F)nn1-c1cccc(Cl)c1`, the outcome was Active.
Same read-out and setting: the result for `CC(C(=O)NCc1cc(C(F)(F)F)nn1-c1cccc(Cl)c1)c1cccc(F)c1` (configuration not stated) reads “Active”; that for `CC(C(=O)NCc1cc(C(C)(C)C)nn1-c1cccc(Cl)c1)c1cccc(F)c1F` (configuration not stated), “Active”.
Take `CC(C(=O)NCc1cc(C(F)(F)F)nn1-c1cccc(Cl)c1)c1ccc(Cl)cc1` (configuration not stated): the outcome was Active.
The same measure, in the same setting: then `CC(C(=O)NCc1cc(C(C)(C)C)nn1-c1cccc(Cl)c1)c1c(F)cccc1F` (configuration not stated), with “Active”.
`CC(C)(C)c1cc(CNC(=O)Cc2cc(F)ccc2F)n(-c2cccc(Cl)c2)n1`: the result was Active.
On the same count and under the same terms, then `CC(C(=O)NCc1cc(C(F)(F)F)nn1-c1cccc(Cl)c1)c1ccc(F)cc1` (configuration not stated), with “Active”; and `CC(C)(C)c1cc(CNC(=O)Cc2ccc(Cl)c(Cl)c2)n(-c2cccc(Cl)c2)n1`, with “Active”.
In the case of `CC1CCN(c2nc(C(F)(F)F)ccc2CNC(=O)C(C)c2ccc(Cl)c(Cl)c2)CC1` (configuration not stated), the result was Active.
As to `CC(C(=O)NCc1cc(C(C)(C)C)nn1-c1cccc(Cl)c1)c1cccc(Cl)c1Cl` (configuration not stated), the outcome was Active.
Still for that read-out and setting: the result for `CC(C)(C)c1cc(CNC(=O)Cc2ccc(Cl)c(F)c2)n(-c2cccc(Cl)c2)n1` reads “Active”; that for `CC(C(=O)NCc1cc(C(C)(C)C)nn1-c1cccc(Cl)c1)c1ccccc1Cl` (configuration not stated), “Active”.
Still for that read-out and setting: the result for `O=C(Cc1ccc(F)c(F)c1)NCc1cc(C(F)(F)F)nn1-c1cccc(Cl)c1` reads “Active”; that for `CC(C)(C)c1cc(CNC(=O)Cc2ccc(F)cc2F)n(-c2cccc(Cl)c2)n1`, “Active”; that for `CC(C(=O)NCc1cc(C(C)(C)C)nn1-c1cccc(Cl)c1)c1cc(F)ccc1F` (configuration not stated), “Active”.
The same measure, in the same setting: the result for `CC(C(=O)NCc1cc(C(F)(F)F)nn1-c1cccc(Cl)c1)c1ccc(F)cc1F` (configuration not stated) reads “Active”.
Consider `CC(C(=O)NCc1cc(C(F)(F)F)nn1-c1cccc(Cl)c1)c1ccc(F)c(F)c1` (configuration not stated), for which the result was Active.
The same measure, in the same setting: the result for `CC1CCN(c2nc(C(F)(F)F)ccc2CNC(=O)C(C)c2ccc(F)cc2F)CC1` (configuration not stated) reads “Active”; that for `CC(C)(C)c1cc(CNC(=O)Cc2cc(F)cc(F)c2)n(-c2cccc(Cl)c2)n1`, “Active”; that for `CC(C(=O)NCc1cc(C(F)(F)F)nn1-c1cccc(Cl)c1)c1cccc(Cl)c1` (configuration not stated), “Active”.
For the molecule `CC1CCN(c2nc(C(F)(F)F)ccc2CNC(=O)Cc2ccc(F)c(F)c2)CC1`, the result was Active.
The same measure, in the same setting: then `CC1CCN(c2nc(C(F)(F)F)ccc2CNC(=O)Cc2ccc(Cl)c(F)c2)CC1`, with “Active”; and `CC(C)(C)c1cc(CNC(=O)Cc2ccccc2F)n(-c2cccc(Cl)c2)n1`, with “Active”; and `CC1CCN(c2nc(C(F)(F)F)ccc2CNC(=O)C(C)c2ccc(Cl)c(F)c2)CC1` (configuration not stated), with “Active”.
On the same count and under the same terms, then `CC1CCN(c2nc(C(F)(F)F)ccc2CNC(=O)C(C)c2ccc(Cl)cc2)CC1` (configuration not stated), with “Active”.
In the case of `CC(C(=O)NCc1cc(C(F)(F)F)nn1-c1cccc(Cl)c1)c1cc(F)cc(F)c1` (configuration not stated), the result was Active.

In a further assay the test system is Mus musculus. Put plainly: Analgesic activity in ip dosed mouse model of formalin-induced paw edema assessed as reduction in pain behaviour by measuring effective dose in 1st phase. Format: functional.
Details: not given
In short, it runs like this:
(§1)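 Formalin test in mice, with antagonist given by intraperitoneal injection before testing. Nociceptive behaviour was scored separately in the 1st and 2nd phases. Several doses were tested, and ED50 for each phase was derived from the dose-response.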
With `CC(C)(C)c1cc(CNC(=O)Cc2cccc(F)c2F)n(-c2cccc(Cl)c2)n1`, the ED50 stood at 50.5 mg/kg.

Another assay concerns Mus musculus. Put plainly: Analgesic activity in ip dosed mouse model of formalin-induced paw edema assessed as reduction in pain behaviour by measuring effective dose in 2nd phase.
Details: not given
Format: functional. In short, it runs like this:
as §1
As for `CC(C)(C)c1cc(CNC(=O)Cc2cccc(F)c2F)n(-c2cccc(Cl)c2)n1`, the ED50 is 29.5 mg/kg.

A further assay concerns Mus musculus. The assay is described as follows: Analgesic activity in ip dosed mouse model of formalin-induced paw edema. The format is functional, organism-based.
Details: not given
In short, it runs like this:
as §1
On to `CC1CCN(c2nc(C(F)(F)F)ccc2CNC(=O)Cc2c(F)cccc2Cl)CC1`, for which the outcome was inactive.

The next assay concerns Mus musculus. Put plainly: Analgesic activity in mouse model of formalin-induced paw edema assessed as induction of hyperthermia at 10 mg/kg, ip. Format: functional, organism-based.
Details: not given
A digest of the protocol: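 Mice received 10 mg/kg intraperitoneally, and body temperature was then measured to check for hyperthermia.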
Consider `CC(C)(C)c1cc(CNC(=O)Cc2cccc(F)c2F)n(-c2cccc(Cl)c2)n1`, for which the outcome was inactive.
